Key:
[1] = Intrinsic clearance in rat hepatocytes assessed per million cells; assay type: ADME, cell-based, Hepatocyte; details: read-out: CLH
Summary of the method: (§1)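 Rate of metabolism (µl/min/10⁶ cells) measured from DMSO stock in isolated hepatocytes diluted to 1x10⁶ cells/mL.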

[2] = Intrinsic clearance in human hepatocytes assessed per million cells; assay type: ADME, cell-based, Hepatocyte; details: read-out: CLH; summary of the method: as §1
[3] = Fraction unbound in mouse plasma by equilibrium dialysis; assay type: ADME, cell-free
[4] = Clearance in rat at 0.5 mg/kg, iv or 1 mg/kg, po; assay type: ADME, organism-based; details: in vivo
Summary of the method: (§2)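 Single IV dose of 0.5 mg/kg and oral dose of 1 mg/kg in rat and dog. Both routes were formulated in 5% DMSO:95% hydroxypropyl β-cyclodextrin (30% w/v), at 1 mL/kg IV and 4 mL/kg PO.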

[5] = Clearance in dog at 0.5 mg/kg, iv or 1 mg/kg, po; assay type: ADME, organism-based, Canis lupus familiaris; details: in vivo; summary of the method: as §2
[6] = Volume of distribution at steady state in rat at 0.5 mg/kg, iv or 1 mg/kg, po; assay type: ADME, organism-based; details: in vivo, read-out: Vdss; summary of the method: as §2
[7] = Half life in dog at 0.5 mg/kg, iv or 1 mg/kg, po; assay type: ADME, organism-based, Canis lupus familiaris; details: in vivo; summary of the method: as §2
[8] = Oral bioavailability in dog at 1 mg/kg; assay type: ADME, organism-based, Canis lupus familiaris; details: in vivo; summary of the method: as §2
Estrogen receptor [9] = biological target: T1, Estrogen receptor (Homo sapiens, UniProt P03372); assay: Induction of ERalpha degradation in human MCF7 cells assessed as reduction in ERalpha protein expression after 5 hrs by formaldehyde-staining based assay; assay type: cell-based
T1 sequence (P03372 whole entry): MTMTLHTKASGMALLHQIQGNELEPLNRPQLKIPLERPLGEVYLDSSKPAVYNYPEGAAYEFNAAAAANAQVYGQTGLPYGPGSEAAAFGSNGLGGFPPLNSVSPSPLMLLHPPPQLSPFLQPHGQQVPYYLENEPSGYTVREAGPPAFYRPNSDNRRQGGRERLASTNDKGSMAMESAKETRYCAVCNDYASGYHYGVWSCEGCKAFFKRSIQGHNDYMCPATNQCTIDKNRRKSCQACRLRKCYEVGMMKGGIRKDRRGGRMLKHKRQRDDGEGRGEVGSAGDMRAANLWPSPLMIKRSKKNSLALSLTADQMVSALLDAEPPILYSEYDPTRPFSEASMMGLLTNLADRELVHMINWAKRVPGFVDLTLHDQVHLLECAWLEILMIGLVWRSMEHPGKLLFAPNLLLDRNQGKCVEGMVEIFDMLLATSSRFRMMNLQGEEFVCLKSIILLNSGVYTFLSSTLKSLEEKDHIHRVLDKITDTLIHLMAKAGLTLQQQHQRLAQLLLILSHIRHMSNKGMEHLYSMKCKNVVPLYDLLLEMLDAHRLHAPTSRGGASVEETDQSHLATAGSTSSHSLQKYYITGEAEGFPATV

Estrogen receptor [10] = biological target: T1, Estrogen receptor; assay: Induction of ERalpha degradation in human MCF7 cells assessed as reduction in ERalpha protein expression after 5 hrs in absence of […] tamoxifen by formaldehyde-staining based assay; assay type: cell-based
Estrogen receptor [11] = biological target: T1, Estrogen receptor; assay: Agonist activity at ERalpha in human MCF7 cells assessed as effect on PR protein expression after 5 hrs by formaldehyde-staining based assay; assay type: cell-based
[12] = biological target: T2, Estrogen receptor (Homo sapiens) (UniProt P03372); assay: Antagonist activity at ERalpha in human MCF7 cells assessed as inhibition of estradiol-driven cell growth measured after overnight incubation by SYTOX green-based assay
T2 sequence (whole entry): T1 sequence (P03372 whole entry)
Summary of the method: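 MCF-7 cells grown at 37 °C, 5% CO₂, humidified, in phenol red-free RPMI1640 with 5% charcoal-stripped FCS and 2 mmol/L glutamine. Compounds held as 10 mmol/L DMSO stocks under nitrogen. Proliferation read in the presence of 0.1 nM estradiol.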

Estrogen receptor [13] = biological target: T1, Estrogen receptor; assay: Antagonist activity at ERalpha in human MCF7 cells assessed as inhibition of estradiol-driven PR response by microplate cytometry; assay type: cell-based
Mus musculus = assay: In vivo antagonist activity at ERalpha in tumor of human MCF7 cells xenografted in SCID CB17 mouse assessed as reduction in normalized PR levels at 50 mg/kg, po administered once daily for 3 days measured after 24 hrs post last dose by Western blot analysis relative to control; assay type: functional; set-up: scale not given: the % may be the effect or the level left
Summary of the method: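 Male SCID mice carried a 0.5 mg/21 day s.c. estrogen pellet, with 5x10^6 MCF-7 cells implanted s.c. in the hind flank 24 h later. Groups of 5 were randomised at 0.5–0.8 cm³ and gavaged once daily for 3 d in PEG400/Captisol/water vehicle at 10 ml/kg. Tumours were taken 24 h post-dose, and PR was read by Western blot normalized to vinculin.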

[14] = Glutathione reactivity in human liver microsomes assessed as GSH trapping ratio of compound to clozapine; assay type: ADME, Microsome
Summary of the method: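 Glutathione trapping in human liver microsomes, expressed as a ratio to clozapine.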

Cytochrome P450 3A4 = Cytochrome P450 3A4 (Homo sapiens, UniProt P08684); assay: Inhibition of CYP3A4 in human liver microsomes; assay type: ADME
Summary of the method: (§3)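 High-throughput human liver microsome assay across a panel of five CYP isoforms, giving IC50.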

[15] = biological target: Voltage-gated inwardly rectifying potassium channel KCNH2 (Homo sapiens, UniProt Q12809); assay: Inhibition of human ERG by plate based planar patch clamp assay
Cytochrome P450 1A2 = biological target: T3, Cytochrome P450 1A2 (Homo sapiens, UniProt P05177); assay: Inhibition of CYP1A2 in human liver microsomes; assay type: ADME; summary of the method: as §3
T3 sequence (P05177 whole entry): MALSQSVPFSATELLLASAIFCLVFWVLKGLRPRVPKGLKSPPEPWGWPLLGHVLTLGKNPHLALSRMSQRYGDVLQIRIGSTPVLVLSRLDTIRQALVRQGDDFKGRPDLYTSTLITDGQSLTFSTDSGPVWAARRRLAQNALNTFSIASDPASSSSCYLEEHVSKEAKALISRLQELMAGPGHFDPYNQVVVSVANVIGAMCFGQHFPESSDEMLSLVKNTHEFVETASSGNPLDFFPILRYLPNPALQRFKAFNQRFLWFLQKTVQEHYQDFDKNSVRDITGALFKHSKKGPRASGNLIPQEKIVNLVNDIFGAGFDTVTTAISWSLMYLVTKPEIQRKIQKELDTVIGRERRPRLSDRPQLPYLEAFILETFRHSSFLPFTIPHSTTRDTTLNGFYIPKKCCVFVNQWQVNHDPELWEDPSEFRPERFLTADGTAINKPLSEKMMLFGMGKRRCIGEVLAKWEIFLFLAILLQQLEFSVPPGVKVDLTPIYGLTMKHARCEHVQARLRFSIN

[16] = Stability in pH 1 deuterated buffer assessed as compound remaining after 8 days by 1H NMR spectroscopy; assay type: physicochemical; details: pH 4 deuterated buffer, in the assay text read “pH 4” for “pH 1”, read-out: Stability
Summary of the method: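 Compound diluted from a 25 mM DMSO-d6 stock to a final 1 mM in each deuterated buffer. Followed by ¹H NMR (500 MHz, water suppression, 64 scans) and LC-MS at 0, 24, 72 and 192 h (8 days).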

[17] = Toxicity in SCID CB17 mouse xenografted with human MCF7 cells at 20 mg/kg, po administered once daily and measured on day 20 of dosing; details: in vivo, 20 d

Chain of Voltage-gated inwardly rectifying potassium channel KCNH2 (Q12809 whole entry): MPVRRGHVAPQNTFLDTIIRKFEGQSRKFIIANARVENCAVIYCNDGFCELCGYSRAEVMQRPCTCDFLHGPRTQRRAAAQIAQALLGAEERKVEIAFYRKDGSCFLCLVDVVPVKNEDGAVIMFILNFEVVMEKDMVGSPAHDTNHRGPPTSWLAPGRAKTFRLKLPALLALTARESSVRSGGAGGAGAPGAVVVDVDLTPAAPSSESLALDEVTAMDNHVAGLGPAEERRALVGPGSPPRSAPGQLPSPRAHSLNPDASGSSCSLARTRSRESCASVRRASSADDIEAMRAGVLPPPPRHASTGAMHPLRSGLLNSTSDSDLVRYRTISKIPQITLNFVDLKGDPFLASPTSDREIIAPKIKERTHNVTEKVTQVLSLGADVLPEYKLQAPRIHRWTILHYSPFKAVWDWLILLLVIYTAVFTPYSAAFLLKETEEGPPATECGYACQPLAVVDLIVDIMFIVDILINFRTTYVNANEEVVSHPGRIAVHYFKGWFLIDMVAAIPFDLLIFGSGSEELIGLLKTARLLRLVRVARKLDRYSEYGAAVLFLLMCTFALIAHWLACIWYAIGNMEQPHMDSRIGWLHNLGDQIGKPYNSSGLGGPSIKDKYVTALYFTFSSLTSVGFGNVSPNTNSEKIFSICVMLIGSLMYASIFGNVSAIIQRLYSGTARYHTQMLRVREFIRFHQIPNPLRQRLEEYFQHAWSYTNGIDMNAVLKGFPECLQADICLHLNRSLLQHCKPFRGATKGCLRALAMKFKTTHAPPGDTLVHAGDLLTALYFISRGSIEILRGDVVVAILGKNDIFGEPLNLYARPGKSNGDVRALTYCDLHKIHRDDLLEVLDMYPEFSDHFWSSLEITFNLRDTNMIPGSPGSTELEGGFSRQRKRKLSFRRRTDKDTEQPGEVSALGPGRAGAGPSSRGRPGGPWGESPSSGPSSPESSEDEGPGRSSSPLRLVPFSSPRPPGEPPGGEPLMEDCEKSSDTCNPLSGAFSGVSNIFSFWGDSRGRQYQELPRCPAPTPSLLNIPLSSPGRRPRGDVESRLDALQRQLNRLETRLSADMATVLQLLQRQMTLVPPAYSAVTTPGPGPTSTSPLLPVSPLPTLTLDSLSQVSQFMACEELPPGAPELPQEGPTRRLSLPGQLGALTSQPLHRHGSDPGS
Chain of Cytochrome P450 3A4 (P08684 whole entry, canonical isoform): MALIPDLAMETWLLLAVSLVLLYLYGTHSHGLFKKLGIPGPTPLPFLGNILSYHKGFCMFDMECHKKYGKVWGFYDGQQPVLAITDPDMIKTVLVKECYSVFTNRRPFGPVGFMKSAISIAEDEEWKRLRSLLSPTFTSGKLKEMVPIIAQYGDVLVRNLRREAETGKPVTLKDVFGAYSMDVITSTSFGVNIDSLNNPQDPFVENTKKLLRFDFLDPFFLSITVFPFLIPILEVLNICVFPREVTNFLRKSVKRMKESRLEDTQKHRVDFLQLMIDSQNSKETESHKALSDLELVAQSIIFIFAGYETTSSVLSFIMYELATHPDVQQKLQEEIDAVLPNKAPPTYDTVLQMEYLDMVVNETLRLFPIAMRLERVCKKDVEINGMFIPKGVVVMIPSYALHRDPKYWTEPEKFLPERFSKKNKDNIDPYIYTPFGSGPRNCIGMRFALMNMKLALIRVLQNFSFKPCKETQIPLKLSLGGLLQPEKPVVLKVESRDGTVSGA

## C[C@@H]1Cc2c(ccc3[nH]ncc23)[C@@H](c2c(F)cc(/C=C/C(=O)O)cc2F)N1CC(C)(C)F
[1]
  hepatocyte CLint: 26 µL/min/1e6 cells
[2]
  hepatocyte CLint: 17 µL/min/1e6 cells
[3]
  fraction unbound: 0.0095
[4]
  clearance: 23 mL/min/kg
[5]
  clearance: 5.9 mL/min/kg
[6]
  Vd: 1.6 L/kg
[7]
  half-life: 6.1 h
[8]
  bioavailability: 45%
Estrogen receptor [9]
  IC50: 0.251 nM
Estrogen receptor [10]
  IC50: 0.251 nM
Estrogen receptor [11]
  IC50: > 3160 nM
[12]
  Activity: Dose-dependent effect
Estrogen receptor [13]
  IC50: 1 nM
Mus musculus
  Activity: 93%
[14]
  Ratio: < 0.04
Cytochrome P450 3A4
  IC50: 13000 nM
[15]
  IC50: > 100000 nM
Cytochrome P450 1A2
  IC50: > 30000 nM
[16]
  remaining at 192 h: 58%
[17]
  Activity: Non-Toxic

Source: ChEMBL document CHEMBL4368914, “Tricyclic Indazoles-A Novel Class of Selective Estrogen Receptor Degrader Antagonists” (J Med Chem, 2019)
